High-throughput results deposited in PubChem BioAssay by The Scripps Research Institute Molecular Screening Center.
EBNA-1 inhibitor – blocks EBNA-1 binding to DNA | inhibition, % at 14.8 µM | 0.34% of 300,000 active | EBNA-1 DNA binding, fluorescence polarization; in the data active = inhibition above about 28%
ZTA counter – blocks Epstein-Barr virus ZTA, an EBNA-1 counter-screen; AID 2234; inhibition, % at 11 µM; P03206; ZTA-DNA binding, fluorescence polarization; 0.15% of 320,000 active; in the data active = inhibition above about 33%
Target sequence (P03206 whole entry, looked up): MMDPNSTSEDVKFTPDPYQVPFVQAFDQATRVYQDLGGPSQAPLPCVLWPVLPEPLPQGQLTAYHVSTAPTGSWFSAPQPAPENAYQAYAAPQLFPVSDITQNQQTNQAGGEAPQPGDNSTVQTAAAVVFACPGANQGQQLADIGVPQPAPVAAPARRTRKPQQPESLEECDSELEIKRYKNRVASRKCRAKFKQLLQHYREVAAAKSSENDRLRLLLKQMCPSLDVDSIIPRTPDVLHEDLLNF
CTSL1 counter – blocks F. hepatica cathepsin L1 in PFM18AAP counter-screen | recombinant F. hepatica cathepsin L1, Z-Leu-Arg-MCA fluorescence | inhibition, % at 5.96 µM | 0.49% of 300,000 active | AID 1906;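 active = inhibition above the mean of all tested compounds plus 3 SD, set per screening campaign, cut at about 17% in these data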;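 also: 0% = plate median of test compound wells and 100% = 1 µM Z-Phe-Ala-diazomethylketone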
NS3 helicase inh – blocks Hepatitis C virus NS3 helicase unwinding; NS3 helicase DNA unwinding, Cy5 molecular beacon fluorescence; AID 1800; inhibition, % at 10.9 µM; 0.56% of 290,000 active;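 active = inhibition above the mean of all tested compounds plus 3 SD, set per campaign, cut at about 35% in these data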;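 also: 0% = DMSO wells and 100% = thioflavine S control wells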
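Material: hepatitis C virus NS3 helicase domain fragment enzyme; measured by: Cy5 fluorescence, 0 and 60 min reads; control set: DMSO and thioflavine S; incubation: 60 min unwinding reaction at 25 °C after ATP addition; read-out basis: % inhibition from 60/0 min fluorescence ratio, DMSO 0%, thioflavine S 100%; repeats: singlicate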
NS3 helicase cf – confirmation of Hepatitis C virus NS3 helicase inhibitors; AID 1943; NS3 helicase DNA unwinding, Cy5 molecular beacon fluorescence; 31% of 1,600 active; inhibition, % at 10.9 µM; shares compounds with NS3 helicase inh;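 active = inhibition above the mean of all tested compounds plus 3 SD, cutoff set per campaign, cut at about 36% in these data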
DNA FID counter – intercalator displacement, NS3 helicase counter-screen; AID 1945; inhibition, % at 7.9 µM; shares compounds with NS3 helicase inh; 4% of 1,600 active; DNA fluorescent intercalator displacement, fluorescence; in the data active = inhibition above about 37%;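 also: 0% = vehicle and 100% = reference compound; higher means more displacement of ethidium bromide from the DNA hairpin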
DNA FID DR – displaces fluorescent intercalator from DNA, HCV helicase counter-screen; shares compounds with NS3 helicase inh; fluorescent intercalator displacement from DNA, fluorescence; IC50, µM; 120 tested, under 10 active; AID 2172; call rule not given here
Numbers without * were called inactive. An excerpt weighted towards active compounds, which were near 1.4% of everything screened.

How did O=c1c(-c2nc3ccccc3s2)cccn1Cc1ccccc1 do in these assays?
EBNA-1 inhibitor: 2; ZTA counter: 6; CTSL1 counter: 3; NS3 helicase inh: 2

How did CCN(CC)S(=O)(=O)c1ccc(NC(=O)c2cc(-c3ccccc3)nc3ccccc23)cc1 do in these assays?
EBNA-1 inhibitor: 10; ZTA counter: 6; CTSL1 counter: 3; NS3 helicase inh: -8

How did CNC(=O)CSc1nc2sccc2c(=O)n1-c1ccccc1 do in these assays?
EBNA-1 inhibitor: 2; ZTA counter: 10; CTSL1 counter: -1; NS3 helicase inh: 2

Results for Cc1cc2c3c([nH]c2cc1S(=O)(=O)N1CCC2(CC1)OCCO2)CC(C)(C)CC3=O ?
EBNA-1 inhibitor: -13; ZTA counter: 2; CTSL1 counter: -3; NS3 helicase inh: -3

Results for COC(=O)c1c(-c2ccc(C)cc2)csc1NC(=O)C1CC=CCC1C(=O)O (centres undefined) ?
EBNA-1 inhibitor: -7; ZTA counter: 6; CTSL1 counter: 2; NS3 helicase inh: 39*; NS3 helicase cf: 53*; DNA FID counter: -22

What do the screens show for `CC(=O)N1CCN2C(=O)C1CCCC(=O)c1cc(C3CCCCC3)ccc12` (centres undefined)?
EBNA-1 inhibitor: -4; ZTA counter: -2; CTSL1 counter: 0; NS3 helicase inh: 6

Results for CC(=O)c1c(C)[nH]c(C(=O)COC(=O)c2c(C)noc2C)c1C ?
ZTA counter: 21

Results for COC1(NC(=O)c2ccccc2)C(C)=CC(=O)C=C1C ?
EBNA-1 inhibitor: 1; ZTA counter: -4; CTSL1 counter: -4; NS3 helicase inh: 7

What do the screens show for `CSc1ccc(C(c2c(C)[nH][nH]c2=O)c2c(C)[nH][nH]c2=O)cc1`?
EBNA-1 inhibitor: -9; ZTA counter: -7; CTSL1 counter: 4; NS3 helicase inh: -7

What do the screens show for `O=C(NCc1ccccn1)c1nc(-c2cccs2)no1`?
EBNA-1 inhibitor: 1; ZTA counter: -16; CTSL1 counter: -5; NS3 helicase inh: 4

What do the screens show for `CC(Cc1ccccc1)NC(=O)CC(c1ccccc1)c1ccccc1O` (centres undefined)?
EBNA-1 inhibitor: 4; ZTA counter: -4; CTSL1 counter: -13; NS3 helicase inh: 6

How did Cc1cc(NC(=O)CSc2nnc(-c3ccccc3C)n2C)no1 do in these assays?
ZTA counter: 3

What do the screens show for `COc1ccc(-n2c(C)cc(/C=C3\C(=O)NN(c4ccccc4)C3=O)c2C)cc1`?
EBNA-1 inhibitor: 4; ZTA counter: 14; CTSL1 counter: 7; NS3 helicase inh: 1

Results for CCOC(=O)C1Nc2ccc(Br)cc2C2C=CCC12 (centres undefined) ?
EBNA-1 inhibitor: 3; ZTA counter: 24; CTSL1 counter: 2; NS3 helicase inh: 39*; NS3 helicase cf: 26; DNA FID counter: -4

How did Cc1ccc(C2C(C#N)=C(N)SC(N)=C2C#N)c(C)c1 do in these assays?
EBNA-1 inhibitor: 6; ZTA counter: -1; CTSL1 counter: 4; NS3 helicase inh: 36*; NS3 helicase cf: -15; DNA FID counter: 6

Results for Cc1ccc(-c2nc3ccccc3[nH]2)cc1NC(=O)c1ccco1 ?
EBNA-1 inhibitor: -4; ZTA counter: -2; CTSL1 counter: -4; NS3 helicase inh: -5

Results for COc1cc(NC(=O)COc2ccccc2)ccc1NC(=O)c1ccco1 ?
EBNA-1 inhibitor: -7; ZTA counter: -9; CTSL1 counter: 0; NS3 helicase inh: -12

What do the screens show for `Oc1c(Br)cc(Br)cc1/C=N/NC(=S)N[C@H]1CC2C=CC1C2` (some centres undefined)?
EBNA-1 inhibitor: -4; ZTA counter: 9; CTSL1 counter: -2; NS3 helicase inh: 37*; NS3 helicase cf: 59*; DNA FID counter: 15; DNA FID DR: >79

What do the screens show for `CCOC(=O)CN1C(=O)S/C(=C/c2ccco2)C1=O`?
EBNA-1 inhibitor: 6; ZTA counter: 5; CTSL1 counter: 3; NS3 helicase inh: 3

Results for Cc1c2c(=O)n(-c3nc4ccccc4s3)nc-2cc(O)n1Cc1ccccc1 ?
NS3 helicase inh: 48*; NS3 helicase cf: 47*; DNA FID counter: 12

What do the screens show for `O=C(NC1CCCN(Cc2ccc(Cl)cc2)C1)C1CCC1` (centres undefined)?
EBNA-1 inhibitor: -5; ZTA counter: -4; CTSL1 counter: 0; NS3 helicase inh: -17

How did Cc1ccc(C(=O)/C=C/c2cc(Br)cc(Br)c2O)o1 do in these assays?
EBNA-1 inhibitor: -1; ZTA counter: 16; CTSL1 counter: -1; NS3 helicase inh: 37*; NS3 helicase cf: 48*; DNA FID counter: 8; DNA FID DR: >79

How did CC(NS(=O)(=O)c1ccc(F)cc1)C(=O)Nc1ccc2c(c1)OCCO2 (centres undefined) do in these assays?
EBNA-1 inhibitor: -3; ZTA counter: -6; CTSL1 counter: 4; NS3 helicase inh: 4

Results for CC(C)(C)NC(=O)NC(=O)CSc1cccc(C(F)(F)F)c1 ?
EBNA-1 inhibitor: 4; ZTA counter: 13; CTSL1 counter: 2; NS3 helicase inh: 37*; NS3 helicase cf: -10; DNA FID counter: 7

How did O=c1cc2oc3cc(O)c(O)cc3c(-c3ccccc3O)c-2cc1O do in these assays?
NS3 helicase inh: 51*; NS3 helicase cf: 102*; DNA FID counter: -76

What do the screens show for `CC1=NN(C(N)=S)C(=O)C1N=Nc1ccccc1O` (centres undefined)?
EBNA-1 inhibitor: -13; ZTA counter: -18; CTSL1 counter: 2; NS3 helicase inh: 42*; NS3 helicase cf: -15; DNA FID counter: 17

Results for CCOC(=O)C(=CNc1ccc(-c2ccco2)c(Cl)c1)C(=O)OCC ?
EBNA-1 inhibitor: 4; ZTA counter: 5; CTSL1 counter: 12; NS3 helicase inh: 42*; NS3 helicase cf: 14; DNA FID counter: -27

How did COCCN(C(=O)c1ccco1)c1nc(-c2ccccc2)cs1 do in these assays?
EBNA-1 inhibitor: 1; ZTA counter: 4; CTSL1 counter: 0; NS3 helicase inh: -6

How did Clc1cccc(-c2sc(Nc3ccccc3)n[n+]2-c2ccccc2)c1Cl do in these assays?
EBNA-1 inhibitor: 4; ZTA counter: 8; CTSL1 counter: -2; NS3 helicase inh: 69*; NS3 helicase cf: 9; DNA FID counter: 20

Results for CCCN(CC#CC(O)(c1ccccc1)c1cccnc1)CCC (centres undefined) ?
EBNA-1 inhibitor: 6; ZTA counter: 10; CTSL1 counter: 0; NS3 helicase inh: 45*; NS3 helicase cf: -10; DNA FID counter: 4
